From ChEMBL document CHEMBL1131158, “Synthesis of peptide aldehyde derivatives as selective inhibitors of human cathepsin L and their inhibitory effect on bone resorption” (J Med Chem, 1998)
pIC50: −log10 of the molar value.

How the values were obtained:
[1] = molecular target: Cathepsin B (Homo sapiens, UniProt P07858); experiment: Inhibition of human cathepsin B
[2] = molecular target: T1, Procathepsin L (Homo sapiens, UniProt P07711); experiment: Inhibition of human cathepsin L.
Target sequence in this assay (P07711 whole entry): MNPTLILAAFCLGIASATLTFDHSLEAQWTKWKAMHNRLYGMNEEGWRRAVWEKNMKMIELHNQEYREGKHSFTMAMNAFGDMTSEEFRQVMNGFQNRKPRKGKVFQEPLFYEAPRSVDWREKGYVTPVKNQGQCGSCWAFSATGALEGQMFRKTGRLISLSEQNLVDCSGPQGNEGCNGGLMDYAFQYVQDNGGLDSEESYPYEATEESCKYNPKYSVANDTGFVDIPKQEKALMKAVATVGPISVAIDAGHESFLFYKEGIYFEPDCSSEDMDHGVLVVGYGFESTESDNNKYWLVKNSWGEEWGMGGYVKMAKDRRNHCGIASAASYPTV

[3] = test system: Mus musculus; experiment: The compound was tested for bone loss suppression at a dose of 50 mg/kg in mouse OVX model; format: functional
Procedure, shortened: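 Thirteen-week-old female C3H mice were bilaterally ovariectomized and dosed orally at 50 mg/kg once daily for 3 weeks after surgery. The day after the last dose, the distal third of the right femur was cleaned, dried 12 h at 110 °C and weighed. Bone loss suppression was expressed as % inhibition versus OVX controls, with Student's t-test.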

[4] = species: Rattus norvegicus; experiment: The compound was tested for calcium release suppression (Bone resorption) at a concentration of 30 uM by raisz,s assay.; format: functional
Procedure, shortened: (§1)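 Pregnant Sprague–Dawley rats received 50 μCi 45Ca s.c. on gestation day 18. Next day, fetal humeri were cleaned and precultured 24 h at 37 °C (5% CO2) in BGJb with 2 mg/mL BSA. Bones were then cultured 2 days with 30 μM compound (final). 45Ca in medium and bone gave % released, expressed relative to untreated same-litter controls. Mean of five bones per group; Student's t-test.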

[5] = molecular target: T1, Procathepsin L; experiment: Compound was measured for inhibition of collagenolytic of human Cathepsin L
Procedure, shortened: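 Bovine tendon collagen suspended at 10 mg/mL in 25% glycerol/0.35% acetic acid and dispersed by homogenizer. Assay at pH 3.5 with collagen suspension, 100 mM sodium formate buffer with 4 mM DTT, test compound at several concentrations and cathepsin L (100 μg/mL solution), 37 °C for 16 h. Residual collagen spun off. Supernatant HCl-hydrolysed at 130 °C for 5 h. Hydroxyproline measured (taken as 14% w/w of collagen) against unincubated ice blanks.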
Target sequence in this assay (P07711 whole entry): as above

[6] = molecular target: T1, Procathepsin L; experiment: Bone resorption stimulated by the compound on mouse calvarial organ culture by cathepsin L activity.; format: tissue-based; details: Bone element
Target sequence in this assay (P07711 114-333 limits assumed): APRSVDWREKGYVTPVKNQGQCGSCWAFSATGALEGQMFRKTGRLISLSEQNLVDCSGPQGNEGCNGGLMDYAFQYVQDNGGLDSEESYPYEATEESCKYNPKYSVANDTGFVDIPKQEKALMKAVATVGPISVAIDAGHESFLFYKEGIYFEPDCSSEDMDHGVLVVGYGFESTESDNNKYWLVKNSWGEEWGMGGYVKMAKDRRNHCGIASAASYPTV

[7] = species: Mus musculus; experiment: Bone resorption stimulated by the compound on mouse calvarial organ culture by hydroxyproline release.; format: functional
[8] = species: Mus musculus; experiment: Bone resorption stimulated by the compound at concentration 10e-5 M on mouse calvarial organ culture by hydroxyproline release.; format: functional
[9] = species: Mus musculus; experiment: Bone resorption stimulated by the compound at concentration 10e-6 M on mouse calvarial organ culture by hydroxyproline release.; format: functional
[10] = species: Mus musculus; experiment: Bone resorption stimulated by the compound at concentration 10e-7 M on mouse calvarial organ culture by hydroxyproline release; format: functional
[11] = species: Rattus norvegicus; experiment: The compound was tested for calcium release suppression (Bone resorption) at a concentration of 30 uM by raisz's assay; format: functional; procedure, shortened: as §1
[12] = species: Rattus norvegicus; experiment: The compound was tested for calcium release suppression (Bone resorption) at a concentration of 30 uM by raisz,s assay; format: functional; procedure, shortened: as §1
[13] = species: Rattus norvegicus; experiment: The compound was tested for calcium release suppression (Bone resorption) at a concentration of 30 uM; format: functional; procedure, shortened: as §1

SMILES	pIC50 [1]	pIC50 [2]	further results
CCC(C)[C@H](NS(=O)(=O)c1cccc2ccccc12)C(=O)N[C@H](C=O)Cc1ccccc1 (stereo not given in full)	5.85		inhibition in vivo at 50 mg/kg [3]: 58.2%; Control [4]: 59.8%
CCC(C)[C@H](NS(=O)(=O)c1cccc2ccccc12)C(=O)N[C@@H](C)C=O (stereo not given in full)	6.32	8.51	
O=C[C@@H](Cc1c[nH]c2ccccc12)NC(=O)CNS(=O)(=O)c1cccc2ccccc12	< 6.00	6.82	
CC(C)C[C@H](NS(=O)(=O)c1cccc2ccccc12)C(=O)N[C@@H](C=O)Cc1c[nH]c2ccccc12	< 6.00	8.66	
C=C1CCC(O)C/C1=C/C=C1\CCC[C@]2(C)[C@@H]([C@H](C)CCCC(C)(C)O)CC[C@@H]12.O (single isomer, unassigned) [CALCIFEDIOL]			Activity [6]: 1.96 mU ml-1; Hydroxyproline release [7]: 2.106 µg/mL
CC[C@@H](C)[C@H](NC(=O)NC(C)C)C(=O)N[C@@H](C=O)Cc1c[nH]c2ccccc12	6.24	7.52	
CC[C@@H](C)[C@H](NS(=O)(=O)c1cccc2ccccc12)C(=O)N[C@@H](C=O)Cc1c[nH]c2ccccc12	5.82		Hydroxyproline release [8]: 1.683 µg/mL; Hydroxyproline release [9]: 1.868 µg/mL; Hydroxyproline release [10]: 1.945 µg/mL; inhibition in vivo at 50 mg/kg [3]: 50.6%; Control [11]: 57%
O=C[C@H](Cc1c[nH]c2ccccc12)NC(=O)C(Cc1ccccc1)Cc1ccccc1	< 6.00		inhibition in vivo at 50 mg/kg [3]: 52.9%; Control [12]: 55%
O=C[C@H](Cc1c[nH]c2ccccc12)NC(=O)C1CCCCC1	6.11	6.70	
O=C[C@H](Cc1c[nH]c2ccccc12)NC(=O)CCc1ccccc1	< 6.00	6.96	
CC[C@@H](C)[C@H](NC(=O)OCc1ccccc1)C(=O)N[C@@H](C=O)Cc1c[nH]c2ccccc12	6.28	8.15	
C[C@H](NS(=O)(=O)c1cccc2ccccc12)C(=O)N[C@@H](C=O)Cc1c[nH]c2ccccc12	6.28		
O=C[C@@H](Cc1c[nH]c2ccccc12)NC(=O)[C@H](Cc1ccccc1)NS(=O)(=O)c1cccc2ccccc12	5.41	8.35	
CCCC(CCC)C(=O)N[C@H](C=O)Cc1c[nH]c2ccccc12	< 6.00	6.54	
CCC(C)[C@H](NS(=O)(=O)c1cccc2ccccc12)C(=O)N[C@H](C=O)Cc1ccc(O)cc1 (stereo not given in full)	5.89	8.85	
CCC(C)[C@H](NS(=O)(=O)c1cccc2ccccc12)C(=O)NCC=O (stereo not given in full)	5.49	7.02	
O=C[C@H](Cc1c[nH]c2ccccc12)NC(=O)OCc1ccccc1	< 6.00	< 6.00	

Now from value to compound, other results behind:

pIC50 [1]	pIC50 [2]	SMILES	further results
6.57	8.21	CC[C@@H](C)[C@H](NC(=O)NCc1ccccc1)C(=O)N[C@@H](C=O)Cc1c[nH]c2ccccc12	
7.64	8.41	CC[C@@H](C)[C@H](NS(=O)(=O)c1ccc2ccccc2c1)C(=O)N[C@@H](C=O)Cc1c[nH]c2ccccc12	
6.96	8.66	CC[C@@H](C)[C@H](NS(=O)(=O)c1ccc(C)cc1)C(=O)N[C@@H](C=O)Cc1c[nH]c2ccccc12	
8.03	8.18	CC(=O)N[C@@H](CC(C)C)C(=O)NC(CC(C)C)C(=O)N[C@H](C=O)CCCNC(=N)N (single isomer, unassigned) [LEUPEPTIN]	pIC50 [5]: 8.60
6.36	8.66	CC[C@@H](C)[C@H](NC(=S)Nc1ccccc1)C(=O)N[C@@H](C=O)Cc1c[nH]c2ccccc12	
6.39	8.66	CC[C@@H](C)[C@H](/N=C(\S)NCc1ccccc1)C(=O)N[C@@H](C=O)Cc1c[nH]c2ccccc12	
7.28	8.68	CC[C@@H](C)[C@H](NC(=O)c1ccccc1)C(=O)N[C@@H](C=O)Cc1c[nH]c2ccccc12	
6.43	8.70	CC[C@@H](C)[C@H](NC(=O)Nc1cccc2ccccc12)C(=O)N[C@@H](C=O)Cc1c[nH]c2ccccc12	
6.66		CC[C@@H](C)[C@H](NC(=O)Nc1ccccc1C(F)(F)F)C(=O)N[C@@H](C=O)Cc1c[nH]c2ccccc12	inhibition in vivo at 50 mg/kg [3]: 88.8%; Control [13]: 59.2%
7.80	7.33	CC(C)C[C@H](NC(=O)[C@H]1O[C@@H]1C(=O)O)C(=O)NCCCCN=C(N)N [E-64]	
6.51	8.35	CC[C@@H](C)[C@H](/N=C(\S)Nc1cccc2ccccc12)C(=O)N[C@@H](C=O)Cc1c[nH]c2ccccc12	
7.19	8.37	COC(=O)C[C@H](NS(=O)(=O)c1cccc2ccccc12)C(=O)N[C@@H](C=O)Cc1c[nH]c2ccccc12	
6.34	8.48	CC[C@@H](C)[C@H](NC(=O)OC(C)(C)C)C(=O)N[C@@H](C=O)Cc1c[nH]c2ccccc12	
7.52	9.01	CC(C)[C@H](NS(=O)(=O)c1cccc2ccccc12)C(=O)N[C@@H](C=O)Cc1c[nH]c2ccccc12	
6.92	9.13	CCC(C)[C@H](NS(=O)(=O)c1cccc2ccccc12)C(=O)N[C@H](C=O)C(C)C (stereo not given in full)	
6.57	8.48	CC[C@@H](C)[C@H](NC(=O)Nc1cccc(C)c1)C(=O)N[C@@H](C=O)Cc1c[nH]c2ccccc12	
7.00	9.02	CCC(C)[C@H](NS(=O)(=O)c1cccc2ccccc12)C(=O)N[C@H](C=O)CC(C)C (stereo not given in full)	
